Rows were chosen to be rich in hits. Some 2.4% of all compounds tested hit in one or more screens of this group.
MC4R barr agon: activates human MC4R beta-arrestin recruitment. activation, % at 8.9 µM. P32245. 360,000 tested, 0.98% active. U2OS MC4R beta-arrestin complementation, luminescence; percent of melanotan II response, DMSO zero. AID 540308;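 active = activation above a per-plate cutoff, the mean activation of sample wells on that plate plus 3 SD, cut at about 8% in these data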
Target sequence (P32245 whole entry, looked up): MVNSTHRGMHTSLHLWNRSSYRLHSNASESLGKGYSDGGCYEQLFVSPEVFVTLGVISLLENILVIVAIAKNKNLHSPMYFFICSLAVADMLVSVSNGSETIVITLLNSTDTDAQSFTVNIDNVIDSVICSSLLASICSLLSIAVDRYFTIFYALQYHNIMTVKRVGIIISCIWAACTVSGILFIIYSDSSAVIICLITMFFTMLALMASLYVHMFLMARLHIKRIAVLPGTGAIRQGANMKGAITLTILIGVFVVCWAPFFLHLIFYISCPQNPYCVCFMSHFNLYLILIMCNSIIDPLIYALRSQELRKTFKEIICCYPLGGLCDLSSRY
HTR5A inv ag: inverse agonist of human HTR5A in OPRM1-OPRD1 counter-screen. HTR5A cell line, luminescence, inverse agonism. AID 504634. inhibition, % at 9.3 µM. P47898. 340,000 tested, 0.083% active; in the data active = inhibition mostly above about 23%, no sharp cut-off; inactive = mostly below about 18%;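 note: 0% = cells with DMSO and 100% = no-cell wells with DMSO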
HTR5A ag ctr: counter-screen for OPRM1-OPRD1 agonists: human HTR5A agonism; activation, % at 9.3 µM; HTR5A agonist assay, luminescence, cell-based; 340,000 tested, 0.61% active; AID 504692; in the data active = activation mostly above about 9.5%, no sharp cut-off; inactive = mostly below about 7.6%;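 note: 0% = cells with vehicle only and 100% = reference agonist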
MC4R antag cAMP: human MC4R antagonism in cAMP assay; MC4R-expressing cells, MTII-stimulated cAMP, LANCE TR-FRET; P32245; inhibition, % at 6.5 µM; 360,000 tested, 0.48% active;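 active = inhibition above its plate's cutoff, the mean of tested wells on that plate plus 3 SD, cut at about 29% in these data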;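 note: 0% = Melanotan II alone and 100% = Melanotan II plus saturating MCL0020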
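System – human MC4R-expressing U2OS cells · Also added – Melanotan II · Dosing – one concentration, 6.5 µM nominal · Timing – 30-min compound, 1-h challenge, 1-h detection, room temperature · Measured by – Eu-cAMP/anti-cAMP TR-FRET, emission 671 nm · Replicates – singlicate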
MOR-DOR ag: agonists of human mu-delta opioid receptor heterodimerization; P35372+P41143; cells, OPRM1-OPRD1 heterodimerization, luminescence; activation, % at 9.3 µM; 340,000 tested, 0.3% active; in the data active = activation above about 18%;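 note: 0% = vehicle-treated cells and 100% = reference agonist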
OPRM1-OPRD1 inv: mu-delta opioid heterodimer inverse agonism; P35372+P41143; cell-based MOR-DOR heterodimer luminescence; inhibition, % at 9.3 µM; 340,000 tested, 0.21% active; in the data active = inhibition above about 22%, passing the limit was not always enough;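 note: 0% = cells with DMSO and 100% = wells without cells with DMSO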
Numbers without * were called inactive; i = inactive; / = not tested or not shown.

SMILES | MC4R barr agon | HTR5A inv ag | HTR5A ag ctr | MC4R antag cAMP | MOR-DOR ag | OPRM1-OPRD1 inv
O=C(N/N=C/c1cccc(Cl)c1Cl)Nc1ccccc1 | 0 | -18 | 3 | 1 | 1 | -4
COc1ccccc1C(=O)OCC(=O)c1cccc([N+](=O)[O-])c1 | 1 | 8 | -2 | 18 | -4 | 19
Cc1c(CCOC(=O)CC23CC4CC(CC(C4)C2)C3)sc[n+]1CC(=O)c1ccccc1 | 2 | -18 | 7 | -11 | -4 | 19
COc1ccccc1NC(=O)CS(=O)(=O)c1cccc2nsnc12 | 2 | 34 | 12* | 4 | -2 | 9
N/C(=N\OC(=O)/C=C/c1ccc(Br)cc1)c1ccccn1 | 8 | -3 | 10* | 19 | 2 | -13
O=c1[nH]c2ccccc2c2ccc(Cl)cc12 | 8.5* | -23 | 6 | -6 | 0 | 1
COc1cccc(N(C(=O)c2snc(C(N)=O)c2N)C(C(=O)NCC2CCCO2)c2cccs2)c1 (stereo not drawn) | 1 | 8 | -3 | 6 | 0 | -3
CC(C)N(C(=O)COC(=O)c1ccccc1C(=O)c1ccc(Cl)c([N+](=O)[O-])c1)C(C)C | -5 | -15 | -2 | 19 | -1 | 7
Cc1[nH]c2ccc(C(=O)OCC(=O)NC3(C#N)CCCCC3)cc2c1C | -3 | 5 | -2 | 1 | -3 | 15
COc1ccc(/C=N\NC(=O)c2ccc(Cn3cc(Br)c([N+](=O)[O-])n3)o2)c(OC)c1C | 1 | -25 | 11* | -13 | -1 | 3
O=C(c1ccc(Cn2c(=O)[nH]c3ccccc3c2=O)cc1)N1CCN(c2ccccn2)CC1 | 0 | -36 | 12 | 7 | 0 | 2
CCOc1ccc(-n2nnnc2-c2nc3ccccc3s2)cc1 | 1 | -1 | 0 | 0 | -2 | 9
Cc1cc(C)c2nc(-c3ccncc3)cc(C(=O)N3CCN(Cc4ccccc4Cl)CC3)c2c1 | -3 | -10 | 13* | 15 | 0 | 1
CCOc1ccc(-c2c[n+]3c(n2-c2ccccc2)CCCCC3)cc1 | -2 | 10 | 0 | 11 | -1 | 5
Cc1ccc(SCCC(=O)OCC(=O)Nc2ccc(C(N)=O)cc2)cc1 | -3 | -6 | 2 | 3 | -3 | 10
O=C1CCc2cc(S(=O)(=O)N3CCN(c4cccc(C(F)(F)F)c4)CC3)ccc2N1 | 5 | -28 | 13* | -2 | 25* | -126
O=C(NCC1CC1)c1onc(CSc2ccncc2)c1C(=O)NCC1CC1 | -1 | 4 | 2 | 1 | -1 | 5
Cc1nc2ccccc2cc1OCc1ccccc1 | 8.5* | -22 | 2 | -2 | 8 | -38
Cn1c(SCC(=O)Nc2ccccc2O)nnc1-c1ccco1 | -1 | 11 | 5 | 7 | 0 | -1
Cc1ccc(NC(=S)NCCO)c(C)c1 | -1 | 14 | 12* | 28 | -2 | 10
COc1ccccc1NC(=S)N(Cc1ccccc1)Cc1cccs1 | -1 | 12 | 9.3* | -1 | 0 | -2
COc1ccc(C(=O)N/N=C\c2ccc(OC)c(COc3ccccc3Br)c2)c(OC)c1 | 1 | -20 | 10* | 3 | 3 | -21
COc1cc(C2c3cc4c(cc3OC(NCCc3ccccc3)C2C)OCO4)cc(OC)c1OC (stereo not drawn) | -1 | -45 | 11* | -44 | 0 | -1
CCC(C)c1ccccc1NC(=O)CN(C)CCOc1ccc(Cl)cc1 (stereo not drawn) | 8.6* | 0 | 0 | 18 | 6 | -28
Cc1ccc(Cn2ccc(NC(=O)c3cc(-c4ccc(Br)cc4)on3)n2)cc1 | 0 | 16 | -2 | 1 | 0 | 1
SMILES | MC4R barr agon | HTR5A inv ag | HTR5A ag ctr | MC4R antag cAMP | MOR-DOR ag | OPRM1-OPRD1 inv
C=C1CCN([C@@H](CC(C)C)C(=O)O)S(=O)(=O)c2ccccc21 | -2 | 16 | 5 | 6 | -2 | 9
C#CCOCCOCCOCCNc1nc(N2CCN(C(=O)CCCCCCCCCCNC(=O)[C@H](CCCCN)n3cc(C)nn3)CC2)nc(N2CCN(C(=O)CCCCCCCCCCNC(=O)[C@@H]([C@H](C)CC)n3cc(CCCCCN)nn3)CC2)n1 | -1 | -26 | 4 | 52* | 8 | -43
O=S(=O)(Nc1nc2ccccc2nc1Nc1cccc(S(=O)(=O)N2CCCCC2)c1)c1ccccc1 | 8.5* | -22 | 13 | 13 | 8 | -45
CCOc1ccc(-c2nnc(SCC(=O)N3CCNC3=O)o2)cc1 | -1 | -12 | 0 | 7 | -3 | 12
CC1(C)CC(=O)C2=C(C1)N(Cc1cccnc1)C(=O)C2(NC(=O)c1ccc(F)cc1)C(F)(F)F (stereo not drawn) | -2 | -12 | -7 | 5 | 0 | -1
C=CCNc1nc(-c2cccc(OC)c2O)nc2ccccc12 | 9.4* | -39 | 4 | -10 | 0 | 0
CCCCN1C(=O)CCC(C(=O)O)C1c1ccc([N+](=O)[O-])cc1 (stereo not drawn) | -1 | -5 | 1 | 11 | -2 | 14
Cc1occc1C(=O)Nc1nccs1 | -2 | -30 | 9 | 6 | -1 | 4
O=C(CCN1CCN(c2ccccc2)CC1)Nc1cccc(Br)c1 | 8.6* | -6 | 3 | 10 | 2 | -12
Cc1cc(C)c(CN2CCN(C(=O)Cn3cnc(C(=O)Nc4ccc(C)c(C)c4)n3)CC2)c(C)c1 | 3 | -31 | 8.5* | 9 | 1 | -5
Cc1nc2ccccc2cc1OCc1ccc(Cl)cc1 | 0 | -8 | 6 | 6 | 3 | -14
CC(C)N1CCc2c(sc(NC(=O)c3ccc(C(=O)c4ccccc4)cc3)c2C(N)=O)C1 | -5 | 16 | -4 | 5 | -2 | 13
CCOC(=O)Nc1ccc(C(=O)/C=C/c2ccccc2)cc1 | -2 | 15 | 3 | 2 | -1 | 8
CCCCNC(=O)O[C@@H]1C[C@H]2CCCC(=O)N3CC[C@@H](C1)[C@@H]23 | 0 | -7 | 2 | 5 | -3 | 15
CC[C@@H](C(=O)[C@@H](C)[C@@H](O)[C@H](C)[C@@H]1O[C@@H]([C@@H](CC)C(=O)O)CC[C@@H]1C)[C@H]1O[C@]2(C=C[C@@H](O)[C@]3(CC[C@@](C)([C@H]4CC[C@](O)(CC)[C@H](C)O4)O3)O2)[C@H](C)C[C@@H]1C | 36* | -115 | 40* | 10 | 104* | i
CCCCCCCC/C=C\CCCCCCCC(=O)NCCO | 0 | -9 | 2 | -3 | 0 | -2
COC(=O)c1nc2nc(-c3cccs3)cc(C(F)(F)F)n2n1 | -4 | -30 | 11* | 13 | 0 | 2
Cn1cc(-c2ccc(C(=O)Nc3cccc(Oc4ccccc4)c3)c3occc23)cn1 | 9.2* | / | / | 7 | / | /
COc1ccc2[nH]c(O)c(N=NC(=O)c3ccc(NS(=O)(=O)c4cccs4)cc3)c2c1 | 9.0* | -15 | -1 | 9 | -3 | 12
O=C(NC(C(=O)O)c1ccccc1)c1ccc(S(=O)(=O)N2CCOCC2)cc1 (stereo not drawn) | -2 | -39 | 12* | 0 | -1 | 7
COc1cccc(NC(=O)c2cc(-c3cccnc3)nc3c(Cl)cccc23)c1 | 12* | -13 | 3 | 5 | 3 | -14
O=C(CSc1cccc[n+]1[O-])c1ccc(Cl)s1 | -1 | 34 | 13* | -1 | -2 | 10

Bioassay records (PubChem BioAssay)
